Results: ChEMBL document CHEMBL3779801, “Discovery of the Selective CYP17A1 Lyase Inhibitor BMS-351 for the Treatment of Prostate Cancer” (ACS Med Chem Lett, 2016)

Tests used:
[1] = AUC in cynomolgus monkey plasma at 4 mg/kg, po after 0.25 to 45 hrs by LC-MS/MS analysis; format: ADME, organism-based, Macaca fascicularis; design: dose 4 mg/kg, time upper 45 hr, time lower 0.25 hr, route oral
How it was run: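 Cynomolgus monkeys were dosed orally from a solution formulation. Plasma parameters are given as mean ± standard deviation.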

[2] = Inhibition of cynomolgus monkey CYP11B1 using hydroxy progesterone as substrate incubated for 120 mins by LC-MS method; design: species or system Macaca fascicularis
[3] = biological target: T1, Steroid 21-hydroxylase (Homo sapiens, UniProt P08686); test: Inhibition of CYP21A2 in human H295R cells using hydroxy progesterone as substrate incubated for 120 mins by LC-MS method; format: ADME, cell-based
T1 sequence (P08686 whole entry): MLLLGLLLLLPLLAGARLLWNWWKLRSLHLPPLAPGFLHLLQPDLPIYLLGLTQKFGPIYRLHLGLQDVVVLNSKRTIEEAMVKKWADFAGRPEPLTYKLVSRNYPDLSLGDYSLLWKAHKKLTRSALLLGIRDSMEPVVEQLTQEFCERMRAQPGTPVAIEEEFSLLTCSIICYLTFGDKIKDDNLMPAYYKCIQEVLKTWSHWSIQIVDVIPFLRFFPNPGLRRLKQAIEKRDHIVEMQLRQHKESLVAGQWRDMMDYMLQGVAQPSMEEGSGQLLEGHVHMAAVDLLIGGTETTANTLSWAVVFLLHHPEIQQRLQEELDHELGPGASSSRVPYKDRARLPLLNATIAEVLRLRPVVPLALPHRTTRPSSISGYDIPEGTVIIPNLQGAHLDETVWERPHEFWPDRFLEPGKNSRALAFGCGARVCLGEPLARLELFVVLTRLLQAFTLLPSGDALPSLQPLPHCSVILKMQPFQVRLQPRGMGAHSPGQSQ

[4] = biological target: T2, Steroid 17-alpha-hydroxylase/17,20 lyase (Homo sapiens, UniProt P05093); test: Selectivity ratio of human CYP17A1 hydroxylase activity expressed in Escherichia coli using pregnenolone substrate to human CYP17A1 lyase activity expressed in HEK293 cell microsomes using [3H]-hydroxypregnenolone substrate
T2 sequence (P05093 whole entry): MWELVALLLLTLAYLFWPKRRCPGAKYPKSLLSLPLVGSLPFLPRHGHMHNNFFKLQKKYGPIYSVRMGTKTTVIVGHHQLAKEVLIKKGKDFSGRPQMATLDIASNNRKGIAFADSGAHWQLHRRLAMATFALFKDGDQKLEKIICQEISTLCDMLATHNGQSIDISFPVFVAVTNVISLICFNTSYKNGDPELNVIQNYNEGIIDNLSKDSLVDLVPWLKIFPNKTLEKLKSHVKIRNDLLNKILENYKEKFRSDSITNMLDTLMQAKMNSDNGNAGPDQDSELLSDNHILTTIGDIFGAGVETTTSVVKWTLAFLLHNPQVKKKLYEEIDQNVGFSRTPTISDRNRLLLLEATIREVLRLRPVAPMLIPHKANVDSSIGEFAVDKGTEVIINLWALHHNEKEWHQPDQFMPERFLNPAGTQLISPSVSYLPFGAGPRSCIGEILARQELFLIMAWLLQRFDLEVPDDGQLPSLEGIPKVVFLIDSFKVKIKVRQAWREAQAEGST
How it was run: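 Hydroxylase and lyase activities were run with different enzyme preparations, so the hydroxylase/lyase ratios are estimates.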

[5] = Intrinsic permeability from apical to basolateral side in human Caco2 cells; format: ADME, cell-based; conditions: Caco-2
[6] = Metabolic stability in human liver microsomes assessed as parent compound remaining at 0.5 uM incubated for 10 mins; format: ADME; conditions: read-out: Stability
How it was run: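 Compound at 0.5 μM was incubated with human, mouse or cynomolgus liver microsomes for 10 min.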

[7] = Clearance in cynomolgus monkey plasma at 2 mg/kg, iv by LC-MS/MS analysis; format: ADME, organism-based, Macaca fascicularis
How it was run: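 Cynomolgus monkeys were dosed intravenously. Plasma parameters are given as mean ± standard deviation.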

[8] = test system: Cynomolgus monkey; test: Effect on progesterone level in one day castrated cynomolgus monkey assessed as baseline level at 1.5 mg/kg, po bid for 24 hrs by radiometric immunoassay; format: ADME, organism-based, Macaca fascicularis; conditions: in vivo
[9] = biological target: T2, Steroid 17-alpha-hydroxylase/17,20 lyase; test: Inhibition of human CYP17A1 expressed in HEK293 cell microsomes using [3H]-pregnenolone as substrate incubated for 45 mins by scintillation proximity assay in presence of NADPH
[10] = biological target: T3, Cytochrome P450 11B1, mitochondrial (Homo sapiens, UniProt P15538); test: Inhibition of CYP11B1 in human H295R cells using deoxycorticosterone as substrate incubated for 48 hrs by LC-MS method; format: ADME, cell-based
T3 sequence (P15538 whole entry): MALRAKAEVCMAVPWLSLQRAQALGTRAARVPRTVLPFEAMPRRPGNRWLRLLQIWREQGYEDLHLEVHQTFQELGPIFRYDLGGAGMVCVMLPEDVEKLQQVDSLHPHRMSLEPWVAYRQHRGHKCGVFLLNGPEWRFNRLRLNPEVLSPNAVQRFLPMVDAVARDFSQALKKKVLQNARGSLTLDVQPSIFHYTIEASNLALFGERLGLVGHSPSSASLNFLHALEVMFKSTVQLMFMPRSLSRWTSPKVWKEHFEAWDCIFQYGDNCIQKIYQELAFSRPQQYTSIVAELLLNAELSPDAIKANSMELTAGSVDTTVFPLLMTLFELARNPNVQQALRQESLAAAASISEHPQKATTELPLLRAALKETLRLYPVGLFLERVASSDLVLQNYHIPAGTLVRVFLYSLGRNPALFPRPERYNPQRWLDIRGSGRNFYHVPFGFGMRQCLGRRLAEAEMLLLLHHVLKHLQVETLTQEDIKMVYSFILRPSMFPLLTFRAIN

[11] = Intrinsic permeability from basolateral to apical side in human Caco2 cells; format: ADME, cell-based; conditions: Caco-2
[12] = biological target: T2, Steroid 17-alpha-hydroxylase/17,20 lyase; test: Inhibition of CYP17A1 in human adrenal microsomes using [3H]-pregnenolone as substrate incubated for 90 mins by scintillation proximity assay in presence of NADPH; design: species or system Adrenal gland
[13] = Inhibition of cynomolgus monkey CYP21A2 using hydroxy progesterone as substrate incubated for 120 mins by LC-MS method; design: species or system Macaca fascicularis
[14] = biological target: T4, Steroid 17-alpha-hydroxylase/17,20 lyase (Macaca fascicularis, UniProt Q2XVA1); test: Inhibition of CYP17A1 in cynomolgus monkey adrenal microsomes using [3H]-pregnenolone as substrate incubated for 45 mins by scintillation proximity assay in presence of NADPH; design: species or system Adrenal gland
T4 sequence (Q2XVA1 whole entry): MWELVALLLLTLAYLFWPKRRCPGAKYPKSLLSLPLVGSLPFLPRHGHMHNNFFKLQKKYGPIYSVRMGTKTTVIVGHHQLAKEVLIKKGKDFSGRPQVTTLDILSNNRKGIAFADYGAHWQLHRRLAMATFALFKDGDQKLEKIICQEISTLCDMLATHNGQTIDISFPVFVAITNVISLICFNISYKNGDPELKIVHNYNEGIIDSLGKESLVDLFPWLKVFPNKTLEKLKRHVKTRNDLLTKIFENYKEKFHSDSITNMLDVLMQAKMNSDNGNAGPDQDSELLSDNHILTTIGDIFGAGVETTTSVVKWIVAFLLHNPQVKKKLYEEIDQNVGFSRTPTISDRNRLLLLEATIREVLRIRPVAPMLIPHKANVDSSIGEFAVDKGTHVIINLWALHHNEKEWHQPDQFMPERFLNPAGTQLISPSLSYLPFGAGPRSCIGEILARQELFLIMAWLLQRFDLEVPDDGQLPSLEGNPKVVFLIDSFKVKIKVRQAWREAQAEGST

AUC [1]: 12.3 µM·h
IC50 [2]: > 7500 nM
IC50 [3]: > 7500 nM
Papp A→B [5]: 40 ×10⁻⁶ cm/s
remaining at 10 min, 0.5 µM [6]: 90%
clearance [7]: 19 mL/min/kg
IC50 [9]: 19 nM
IC50 [10]: > 7500 nM
Papp B→A [11]: 30 ×10⁻⁶ cm/s
IC50 [12]: 20 nM
IC50 [13]: > 7500 nM
IC50 [14]: 2 nM
Compound: Cc1ccncc1-c1cccc2c1ncn2CC(F)(F)F
Selectivity ratio [4]: 10
Activity [8]: Non-toxic
